Bioassay records deposited in PubChem BioAssay by several laboratories.
MT1-MMP act inh = inhibitors of human MT1-MMP activation; P50281; HT1080 RFP-PRO-GFP cells, GFP/RFP ratio fluorescence, overnight; percent of plate control window, DMSO zero; GFP/RFP ratio change, % at 20 µM; 0.061% of 360,000 active; AID 651647;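 active = GFP/RFP ratio change of at least 30% with cell ATP level not reduced by more than half and red fluorescence within 50% of control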
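Read-out: GFP/RFP fluorescence ratio; Test system: RFP-PRO-GFP reporter HT1080 cells; Compound dosing: single-point 20 µM compound, 1% DMSO; Times: overnight compound exposure at 37 °C.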
eLon inh = E. coli protease La inhibition; P0A9M0; purified E. coli Lon protease, fluorescence polarization; inhibition, % at 7.94 µM; 0.42% of 360,000 active; in the data active = inhibition above about 13%, passing the limit was not always enough;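 also: 0% = enzyme with probe and DMSO and 100% = no enzyme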
Target sequence (P0A9M0 whole entry, looked up): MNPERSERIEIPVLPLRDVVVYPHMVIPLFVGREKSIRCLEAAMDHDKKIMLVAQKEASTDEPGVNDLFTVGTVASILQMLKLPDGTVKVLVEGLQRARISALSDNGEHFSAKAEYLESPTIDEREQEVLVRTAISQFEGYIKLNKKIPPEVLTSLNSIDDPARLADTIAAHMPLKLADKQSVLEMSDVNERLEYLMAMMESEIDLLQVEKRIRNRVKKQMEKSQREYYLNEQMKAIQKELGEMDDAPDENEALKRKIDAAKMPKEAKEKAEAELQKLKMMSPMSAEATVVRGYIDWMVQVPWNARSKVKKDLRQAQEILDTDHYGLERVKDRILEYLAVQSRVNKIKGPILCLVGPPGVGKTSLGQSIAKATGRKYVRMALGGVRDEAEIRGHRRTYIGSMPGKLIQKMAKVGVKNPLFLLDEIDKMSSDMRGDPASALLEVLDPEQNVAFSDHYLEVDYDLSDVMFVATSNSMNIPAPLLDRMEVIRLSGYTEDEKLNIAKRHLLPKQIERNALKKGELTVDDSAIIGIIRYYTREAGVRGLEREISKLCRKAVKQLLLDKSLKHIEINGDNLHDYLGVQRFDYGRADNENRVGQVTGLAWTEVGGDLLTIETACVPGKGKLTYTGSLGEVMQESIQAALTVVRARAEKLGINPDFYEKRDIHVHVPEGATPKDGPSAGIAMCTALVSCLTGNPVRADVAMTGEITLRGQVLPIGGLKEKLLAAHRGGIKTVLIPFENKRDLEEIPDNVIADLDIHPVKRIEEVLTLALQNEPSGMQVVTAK
PREPL inh = human PREPL enzyme inhibition; Q4J6C6; recombinant PREPL, fluorescence polarization activity-based probe; inhibition, % at 5.96 µM; 0.68% of 320,000 active; in the data active = inhibition above about 43%;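 also: 0% = enzyme with DMSO and 100% = wells lacking enzyme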
TbMetRS inhib = blocks T. brucei methionyl-tRNA synthetase activity; 0.4% of 360,000 active; inhibition, % at 11.9 µM; purified T. brucei MetRS, ATP depletion, Kinase-Glo luminescence;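 active = inhibition above a per-plate cutoff of the control wells' mean inhibition plus 3 SD, cut at about 5.5% in these data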;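 also: 0% = DMSO wells median and 100% = median of wells with control inhibitor compound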
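Material – parasite MetRS enzyme · Medium – HEPES-MgCl2-KCl buffer plus DTT, spermine, BSA, pyrophosphatase · Reagent – ATP, methionine and E. coli bulk tRNA substrates · Times – 15 min enzyme-compound preincubation, 2 h reaction, 10 min detection, 25 °C · Measured by – luminescence of leftover ATP · Evaluation – percent inhibition relative to median high and low control wells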
hiPSC survival = enhancers of human iPSC single-cell survival; hiPSC single-cell survival, ATPlite luminescence; 100% = ROCK inhibitor wells, 0% = DMSO; 0.044% of 360,000 active; survival enhancement, % at 20 µM; in the data active = survival enhancement above about 18%;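 also: cells exposed to compounds for 16 hours before the ATP read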
SKN-1 block = C. elegans SKN-1 inhibition; 0.49% of 360,000 active; C. elegans VP596 Pgst-4::GFP/RFP ratio, acrylamide-induced, 24 h; inhibition, % at 21.8 µM;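 active = interference check ratio from 0.5 to 1.5 plus GFP to RFP signal ratio inhibition reaching or exceeding a fixed threshold, cut at about 30% in these data, passing the limit was not always enough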
TbMetRS confirm = Trypanosoma brucei MetRS inhibition confirmed. inhibition, % at 11.9 µM. shares compounds with TbMetRS inhib. 93% of 1,400 active. AID 624412. T. brucei MetRS enzyme, luminescence (ATP depletion); in the data active = inhibition above about 7%
Jurkat tox = kills Jurkat cells in T. brucei MetRS counterscreen; shares compounds with TbMetRS inhib; inhibition, % at 8.3 µM; Jurkat cells viability, ATP luminescence; AID 624413; 12% of 1,400 active; in the data active = inhibition above about 15%;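 also: 0% = vehicle and 100% = reference inhibitor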
TbMetRS FP orth = T. brucei MetRS inhibition, orthogonal assay; inhibition, % at 11.9 µM; 44% of 1,400 active; purified T. brucei MetRS, fluorescence polarization; shares compounds with TbMetRS inhib; in the data active = inhibition above about 17%;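 also: 0% = vehicle wells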
Active calls of the source: *; . = no result shown. Rows were chosen to be rich in hits. Some 1.8% of all compounds tested hit in one or more screens of this group.

SMILES	MT1-MMP act inh	eLon inh	PREPL inh	TbMetRS inhib	hiPSC survival	SKN-1 block	TbMetRS confirm	Jurkat tox	TbMetRS FP orth
Cc1cc(C)cc(NC(=O)CCCSc2nc3ccccc3[nH]2)c1	4	-2	-10	11*	0	-4	22*	-4	10
O=c1[nH]c(Nc2ccccc2)cc2ccccc12	-36	-7	15	8.1*	-4	-28	4	-1	5
OC(c1cccc(CN2CCCCC2)c1)c1ncc(-c2cccc3ccccc23)[nH]1 (centres undefined)	0	-7	.	0	2	-2	.	.	.
CN1CC=C2C(C#N)=C(N)C(C#N)(C#N)C(c3cccc(Cl)c3Cl)C2C1 (centres undefined)	-46	12	5	-1	0	7	.	.	.
CN(CC(=O)Nc1ccc(Cl)cc1)CC(=O)Nc1cccc(Br)c1	0	4	-36	30*	0	11	49*	7	29*
O=C(COc1ccccc1Br)NCCc1nc2ccccc2[nH]1	3	0	1	2	1	4	.	.	.
CCOC(=O)c1c(C)[nH]c(C)c1S(=O)(=O)N1CCN(c2ccc([N+](=O)[O-])cc2)CC1	-5	-8	4	2	0	5	.	.	.
CC(=O)Nc1ccc(NC(=O)CSc2ccc(C(F)(F)F)cc2[N+](=O)[O-])cc1	3	-6	3	-2	-2	-3	.	.	.
C/C(=C1/SC(=S)N(CCC(=O)O)C1=O)c1ccc(O)cc1	9	0	-11	26*	0	18	64*	3	24*
Cc1ccc2nc(SCc3nnc(-c4ccccc4Br)o3)[nH]c2c1	-1	0	-22	7.8*	1	11	11*	5	7
CCCCc1cc(=O)oc2cc(OCC(=O)NC(Cc3c[nH]c4ccc(O)cc34)C(=O)O)ccc12 (centres undefined)	0	-6	17	2	-2	11	.	.	.
COc1ccc(C(=O)NCC(=O)OCc2ccccc2F)cc1	2	7	2	0	0	-6	.	.	.
CCCCN1C[C@H](CSC)[C@@H](CC(=O)Nc2ccc(Br)cc2)C1=O	1	5	.	37*	4	18	54*	8	25*
CCCCN1C(=O)C(CC(=O)NCC2CCCCC2)CC(C(=O)N2CCCCCC2)=C1C (centres undefined)	9	-2	.	0	-1	15	.	.	.
CCc1nnc(N/N=C\c2ccc(OC(C)=O)c(OC)c2)n1N	.	17	-1	6.6*	0	12	4	4	4
O=C(/C=C/c1ccccc1)NC1CCSC1=O (centres undefined)	-1	-2	5	0	1	18	.	.	.
COc1cccc(OC)c1C(=O)Nc1cccc(S(=O)(=O)Nc2ccccc2Cl)c1	-5	-3	3	0	0	-10	.	.	.
N#Cc1ccccc1CSc1nc2ncc(Br)cc2[nH]1	2	3	8	8.3*	2	20	37*	-5	17*
COc1ccc2cc(CN(CCc3ccccc3)Cc3nnnn3Cc3ccco3)c(=O)[nH]c2c1	-8	-14	-11	-1	-1	-11	.	.	.
O=C(CCCSc1nc2ccccc2[nH]1)Nc1ccccc1	13	-3	-17	1	2	-3	.	.	.
COC(=O)CN1C(=S)N(c2ccc(Cl)cc2)C(=O)C1CC(=O)Nc1ccc(F)cc1 (centres undefined)	1	5	-21	1	-1	4	.	.	.
CCCCCc1cc(=O)oc2c(C(CCN3CCCCC3)c3ccc(OC)cc3)c(OC)cc(OC)c12 (centres undefined)	-1	0	16	0	-4	1	.	.	.
COc1ccccc1NS(=O)(=O)c1cccc(NC(=O)Nc2ccccc2)c1	-2	0	-12	88*	-1	6	100*	13	105*
CC1CC1C(=O)OCC(=O)Nc1cccc(Br)c1 (centres undefined)	5	6	.	0	0	18	.	.	.
COc1cccc(N=Nc2c(N)[nH][nH]c2=O)c1	4	5	3	0	-2	-1	.	.	.
SMILES	MT1-MMP act inh	eLon inh	PREPL inh	TbMetRS inhib	hiPSC survival	SKN-1 block	TbMetRS confirm	Jurkat tox	TbMetRS FP orth
O=C(COc1ccc(Br)cc1)NNC(=O)c1ccc(-n2cncn2)c([N+](=O)[O-])c1	-2	-5	2	20*	0	8	54*	1	23*
CC(C)CN1C(=O)CN(S(C)(=O)=O)CC1(C)C(=O)Nc1ccc2c(c1)OCCO2 (centres undefined)	13	.	.	-1	.	-10	.	.	.
COc1ccc(C(CNC(=O)Nc2ccc(Cl)cc2)N2CCN(C)CC2)cc1 (centres undefined)	0	2	10	15*	0	13	39*	4	17*
OCCC1CN(Cc2cccn2-c2cccnc2)CCN1Cc1ccccc1 (centres undefined)	-5	11	12	0	0	1	.	.	.
COc1ccc(NC(=O)c2ccc(-n3cncn3)c([N+](=O)[O-])c2)cc1	2	-4	0	6.2*	1	3	22*	1	8
Cn1ccnc1C(O)c1ccccc1 (centres undefined)	3	9	6	0	-2	-1	.	.	.
O=C(CSc1nc2ccc(Cl)cc2[nH]1)Nc1ccc2[nH]c(=O)[nH]c2c1	-3	7	8	8.3*	-1	-14	33*	-6	15
COc1ccc(N2CCN(C(=O)c3ccccc3)CC2)c([N+](=O)[O-])c1	5	6	8	8.2*	0	-3	9.3*	6	10
COc1ccc(/C=N/NC(=O)c2ccc(C)cc2)cc1CN1CCN(c2ccc(F)cc2)CC1	2	9	-3	0	6	12	.	.	.
COc1ccc(C(=O)N=C2SC3CS(=O)(=O)CC3N2c2ccc(C(C)=O)cc2)cc1 (centres undefined)	4	13	5	-1	0	9	.	.	.
CNC(=S)N1CCn2cccc2C1c1ccc(F)cc1 (centres undefined)	2	-4	4	1	2	6	.	.	.
O=C(Oc1ccc2c(-c3ccccc3)cc(=O)oc2c1)c1cccs1	-11	-5	17	-1	0	-2	.	.	.
COc1ccc(/C=C/C(=O)Oc2ccc(C)c(C)c2)cc1OC	1	-5	7	-1	-2	10	.	.	.
Clc1ccc2nc(SCc3nnc(-c4ccccc4)o3)[nH]c2c1	-3	-9	-11	7.5*	2	8	17*	6	7
CCn1ccnc1CNCc1cn(-c2cc(C)ccc2C)nc1-c1ccccc1	-1	3	3	0	-1	-8	.	.	.
